Screens deposited in PubChem BioAssay by Sanford-Burnham Center for Chemical Genomics.
SENP6 inh: SENP6 protease inhibition | hit rate 1.8% among 330,000 | AID 2599 | Recombinant SENP6 catalytic domain, aminoluciferin luminescence | inhibition, % at 10 µM | Q9GZR1;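 active = inhibition above about 50% at the single tested dose, limit read from the data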;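 note: plate controls were DMSO wells with enzyme for no effect and DMSO wells lacking enzyme for full effect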
SENP7 block: SENP7 protease inhibition. Q9BQF6. recombinant SENP7, Z-RLRGG-aminoluciferin luminescence, 40 min. inhibition, % at 5 µM. hit rate 1.5% among 330,000. AID 434973;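 active = inhibition above about 50% at the single test dose, limit read from the data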;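 note: plate controls were DMSO with enzyme for no effect and no enzyme buffer wells for full effect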
Target sequence (Q9BQF6 706-1050 limits assumed): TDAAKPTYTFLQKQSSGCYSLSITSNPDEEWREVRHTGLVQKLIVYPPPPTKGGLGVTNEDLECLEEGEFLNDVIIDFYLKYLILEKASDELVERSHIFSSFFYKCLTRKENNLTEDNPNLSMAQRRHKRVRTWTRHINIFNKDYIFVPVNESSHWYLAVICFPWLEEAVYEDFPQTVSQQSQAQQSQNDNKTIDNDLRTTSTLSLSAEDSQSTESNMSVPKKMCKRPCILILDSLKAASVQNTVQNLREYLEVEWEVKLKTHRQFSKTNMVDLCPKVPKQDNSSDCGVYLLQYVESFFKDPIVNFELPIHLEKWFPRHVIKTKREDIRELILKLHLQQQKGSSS
SENP1 inh: blocks the human SENP1 SUMO protease catalytic domain | recombinant SENP1 catalytic domain, CyPet-SUMO1-YPet FRET cleavage | hit rate 0.21% among 360,000 | inhibition, % at 10 µM | Q9P0U3;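 active = inhibition at least 30% at 10 µM, raw YFP signal under a set limit, fluorescence ratio 0.5 to 1.5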;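 note: 0% = enzyme with DMSO and 100% = no enzyme wells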
Target sequence (Q9P0U3 419-644 limits assumed): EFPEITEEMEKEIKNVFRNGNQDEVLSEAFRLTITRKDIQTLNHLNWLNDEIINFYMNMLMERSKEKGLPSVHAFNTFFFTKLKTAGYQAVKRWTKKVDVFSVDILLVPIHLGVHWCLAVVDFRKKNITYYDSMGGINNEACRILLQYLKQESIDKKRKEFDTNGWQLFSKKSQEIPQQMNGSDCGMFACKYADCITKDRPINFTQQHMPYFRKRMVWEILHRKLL
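Material: hSENP1 catalytic domain, recombinant; medium: Tris pH 8 with BME, BSA, NP40 and catalase; compound: single concentration of 10 µM compound, 0.5% DMSO final; technique: FRET read of cyan and yellow fluorescence; timing: 50 min enzyme reaction, room temperature, light-protected; reagent: SFCypet-SUMO1-SFYpet substrate at 25 nM; control set: no-enzyme low, enzyme-DMSO high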
SENP8 block-1: inhibitors of human SENP8 protease; Q96LD8; purified SENP8, Z-RLRGG-aminoluciferin cleavage, luminescence; inhibition, % at 10 µM; hit rate 1.2% among 330,000; AID 2540; in the data active = inhibition above about 50%
SENP8 block-2: inhibitors of human SENP8 protease | recombinant SENP8, Nedd8 substrate fluorescence | inhibition, % at 20 µM | hit rate 0.64% among 360,000; in the data active = inhibition mostly above about 40%, no sharp cut-off; inactive = mostly below about 27%
SENP1 conf: confirmation of human SENP1 SUMO protease inhibitors; shares compounds with SENP1 inh; AID 651678; inhibition, % at 10 µM; recombinant SENP1, CyPet-SUMO1-YPet FRET cleavage; hit rate 34% among 520; in the data active = inhibition mostly above about 35%, no sharp cut-off; inactive = mostly below about 32%;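 note: 0% = enzyme with DMSO and 100% = no enzyme control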
SENP1 kin conf: confirmation of human SENP1 SUMO protease inhibitors, kinetic; shares compounds with SENP1 inh; recombinant SENP1, CyPet-SUMO1-YPet FRET kinetic cleavage; inhibition, % at 10 µM; hit rate 26% among 520; in the data active = inhibition mostly above about 32%, no sharp cut-off; inactive = mostly below about 29%;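 note: 0% = DMSO with enzyme and 100% = no enzyme substrate only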
Starred values were filed as active, the others as inactive. This is a sample that favours compounds with a hit; in the whole collection about 2.5% have one here.

Screening Cc1nc2ccc(NC(=O)c3ccc(Cl)c([N+](=O)[O-])c3)cc2s1 returned SENP6 inh -4, SENP7 block -4, SENP1 inh 2, SENP8 block-1 -11 and SENP8 block-2 0.
For CCN(CC)S(=O)(=O)c1ccc(N2CCOCC2)c(NC(=O)c2ccc(C#N)cc2)c1 the results were SENP6 inh -5, SENP7 block -8, SENP1 inh 36*, SENP8 block-1 -4, SENP8 block-2 1, SENP1 conf 0 and SENP1 kin conf 9.
Screening CN(C)C(=O)C[C@@H]1CC[C@@H](NC(=O)C2CCC2)[C@@H](CO)O1 returned SENP1 inh 1 and SENP8 block-2 17.
`COc1ccc(-c2c(Sc3ccccc3)c3cc(-c4ccc(OC)c(F)c4)ccc3n2C)cc1` gave SENP1 inh 30*, SENP8 block-2 -202, SENP1 conf -35 and SENP1 kin conf 4.
Screening Nc1cc2c([N+](=O)[O-])cccc2o1 returned SENP6 inh -7, SENP7 block 5, SENP1 inh 63*, SENP8 block-1 6, SENP8 block-2 23, SENP1 conf 31 and SENP1 kin conf 17.
Screening O=S1(=O)CC(N2CCSCC2)CN1Cc1cn(Cc2ccc(C(F)(F)F)cc2)nn1 (centres undefined) returned SENP1 inh 0 and SENP8 block-2 11.
`CCOC(=O)/C(C#N)=C/C=C1\C=Cc2ccccc2N1CC` gave SENP6 inh -21, SENP7 block -2, SENP1 inh 52*, SENP8 block-1 7, SENP8 block-2 25, SENP1 conf 71* and SENP1 kin conf 39*.
COc1cc(S(=O)(=O)Nc2cccc(C)c2)ccc1N=Cc1c(C)[nH]n(-c2ccccc2)c1=O was read as SENP6 inh 0, SENP7 block 2 and SENP8 block-1 7.
Screening Cn1c(O)c(C=Nc2ccc(Br)cc2)sc1=O returned SENP6 inh 23, SENP7 block 48, SENP1 inh 0, SENP8 block-1 22 and SENP8 block-2 21.
COc1ccc(C(=O)Nc2ccc3c(c2)OCCO3)cc1[N+](=O)[O-] was read as SENP6 inh 14, SENP7 block 8, SENP1 inh 0, SENP8 block-1 -2 and SENP8 block-2 19.
Screening COc1ccc(O)c(/C=N/NC(=O)c2cc(=O)[nH]c3ccccc23)c1 returned SENP6 inh -1, SENP7 block 15, SENP1 inh 2, SENP8 block-1 0 and SENP8 block-2 24.
`COCCCn1c(SCC(=O)N2CCCC2=O)nc2ccccc2c1=O` gave SENP1 inh 1 and SENP8 block-2 18.
`Nc1cccc2c1C(=O)c1ccc(Cl)cc1C2=O` gave SENP1 inh 30*, SENP8 block-2 36, SENP1 conf 33 and SENP1 kin conf 16.
`O=C1C=C(c2cccc(Cl)c2O)C[C@@H](c2ccc3c(c2)OCO3)C1` gave SENP6 inh -5, SENP7 block 1, SENP1 inh 50*, SENP8 block-1 8, SENP8 block-2 -17, SENP1 conf 95* and SENP1 kin conf 77*.
CSc1nnc2c(n1)OC(C)N(C(=O)c1ccccc1)c1ccccc1-2 (centres undefined) was read as SENP6 inh -1, SENP7 block 4, SENP1 inh 30*, SENP8 block-1 1, SENP8 block-2 -46, SENP1 conf 33 and SENP1 kin conf 34*.
For CC(=O)c1ccccc1Oc1nc(CN2CCOCC2)nc2scc(-c3cccs3)c12 the results were SENP6 inh -8, SENP7 block -7, SENP1 inh 44*, SENP8 block-1 -2, SENP8 block-2 18, SENP1 conf 52* and SENP1 kin conf 33*.
`O=C(NC(=S)N1CCN(C/C=C/c2ccccc2)CC1)c1ccco1` gave SENP6 inh 2, SENP7 block -5, SENP1 inh -7, SENP8 block-1 -4 and SENP8 block-2 4.
`CN(C)CCNc1ccc(CO)c2oc3ccc(O)cc3c(=O)c12` gave SENP1 inh 58*, SENP8 block-2 6, SENP1 conf 65* and SENP1 kin conf 39*.
COC1=NC(=C(c2ccccc2)c2ccccc2)OC1=O was read as SENP1 inh 3 and SENP8 block-2 -492.
`Nc1nccc(/C=C/c2c(F)cccc2Cl)n1` gave SENP6 inh -23, SENP7 block 2, SENP1 inh -107, SENP8 block-1 1 and SENP8 block-2 -241.
`O=C(COC(=O)CCc1ccccc1)NCc1ccc2c(c1)OCO2` gave SENP6 inh 10, SENP7 block 2, SENP1 inh 32*, SENP8 block-1 4, SENP8 block-2 26, SENP1 conf -4 and SENP1 kin conf 0.
O=C(COc1ccccc1)Nc1cccc2nsnc12 was read as SENP6 inh 23, SENP7 block 10, SENP1 inh -18, SENP8 block-1 -3 and SENP8 block-2 inactive.
`COc1ccccc1Cc1c(-c2ccc(Cl)cc2)nc2ccc(Br)cn12` gave SENP1 inh 42*, SENP8 block-2 -39, SENP1 conf -3 and SENP1 kin conf 1.
`O=C(C1=C(Nc2ccccc2)c2ccccc2S(=O)(=O)N1)c1ccccc1` gave SENP6 inh -19, SENP7 block -1, SENP1 inh 49*, SENP8 block-1 -9, SENP8 block-2 27, SENP1 conf 22 and SENP1 kin conf 24.
For C1CCN(CC2CCCCN2)CC1 (centres undefined) the results were SENP1 inh 45*, SENP8 block-2 4, SENP1 conf -2 and SENP1 kin conf 1.
O=C(N/N=C/c1cc(Br)c(Br)o1)c1cccnc1 was read as SENP6 inh 16, SENP7 block 6, SENP1 inh 35*, SENP8 block-1 9, SENP8 block-2 31, SENP1 conf 7 and SENP1 kin conf 3.
